# According to ChEMBL document CHEMBL1240328, “Selective compounds define Hsp90 as a major inhibitor of apoptosis in small-cell lung cancer” (Nat Chem Biol, 2007):
# Activity calls are given as the source filed them. The calls are words filed in the database; no cut-off is given here.
# Assays:
# [1] = target: Heat shock protein HSP 90-beta (Homo sapiens) (UniProt P08238); test: Inhibition of HSP90-mediated antiapoptotic activity in human NCI-H69 cells assessed as mitochondrial membrane depolarization at 5 uM after 72 hrs by JC-1 staining-based flow cytometry; type: cell-based
# Outline: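 Mitochondrial membrane potential was measured by JC-1 staining and flow cytometry. Depolarization was scored as a shift to cells emitting only green fluorescence. The mitochondrial uncoupler CCCP served as positive control.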
# [2] = target: Heat shock protein HSP 90-beta (Homo sapiens) (UniProt P08238); test: Inhibition of HSP90-mediated antiapoptotic activity in human NCI-H526 cells assessed as induction of cell death at 10 uM after 72 hrs by propidium iodide staining-based flow cytometry in presence of broad-spectrum caspase inhibitor Boc-D-FMK
# Outline: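 NCI-H526 cells pretreated for 3 h with Boc-D-FMK (100 µM), then exposed to 10 µM for 72 h. Flow cytometry after JC-1 staining for mitochondrial potential and after propidium iodide staining for DNA content. n = 3.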
# [3] = target: Heat shock protein HSP 90-beta (Homo sapiens) (UniProt P08238); test: Inhibition of HSP90-mediated antiapoptotic activity in human NCI-H526 cells assessed as reduction in BAD phosphorylation at 50 uM after 24 hrs by Western blot analysis; type: cell-based
# [4] = target: Heat shock protein HSP 90-beta (Homo sapiens) (UniProt P08238); test: Inhibition of HSP90-mediated antiapoptotic activity in human MCF7 cells assessed as induction of cell growth arrest at 100 uM after 24 hrs by propidium iodide staining-based flow cytometry
# [5] = target: Heat shock protein HSP 90-beta (Homo sapiens) (UniProt P08238); test: Inhibition of HSP90-mediated antiapoptotic activity in human NCI-H526 cells assessed as induction of caspase-3 cleavage at 10 uM after 72 hrs by fluorescence assay in presence of caspase-9 inhibitor Z-LEHD-FMK; type: cell-based
# [6] = target: Heat shock protein HSP 90-beta (Homo sapiens) (UniProt P08238); test: Inhibition of HSP90-mediated antiapoptotic activity in human NCI-H69 cells assessed as increase in apoptotic cell population at 0.2 to 1 uM after 72 hrs by FACS analysis relative to control; type: cell-based
# [7] = target: Heat shock protein HSP 90-beta (Homo sapiens) (UniProt P08238); test: Effect on HSP90-mediated survivin expression in human NCI-H526 cells at 25 uM after 24 hrs by Western blot analysis; type: cell-based
# Outline: (§1)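 NCI-H526 cells were exposed for 24 h to drug or DMSO vehicle. Lysates were made in 50 mM Tris pH 7.4, 150 mM NaCl, 1% NP-40 and quantified by BCA. Western blot used 20–100 µg protein per lane, with β-actin as loading control.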
# [8] = target: Heat shock protein HSP 90-beta (Homo sapiens) (UniProt P08238); test: Effect on HSP90-mediated Bcl-2 expression in human NCI-H526 cells at 25 uM after 24 hrs by Western blot analysis; type: cell-based; outline: as §1
# [9] = target: Heat shock protein HSP 90-beta (Homo sapiens) (UniProt P08238); test: Inhibition of HSP90-mediated antiapoptotic activity in human SKBR3 cells assessed as induction of caspase-9 cleavage at 400 uM after 24 hrs by Western blot analysis; type: cell-based; details: SK-BR-3
# Outline: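 SKBr3 cells at 60–70% confluence were exposed to drug or DMSO vehicle. Lysis was in 50 mM Tris pH 7.4, 150 mM NaCl, 1% NP-40, with protein measured by BCA. Lysates of 20–100 µg were run on SDS-PAGE, blotted to nitrocellulose, probed with primary antibodies and detected with a peroxidase-conjugated secondary (1:5,000). Loading was checked with β-actin or PI(3)K p85.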
# [10] = target: Heat shock protein HSP 90-beta (Homo sapiens) (UniProt P08238); test: Inhibition of HSP90-mediated antiapoptotic activity in human NCI-H526 cells assessed as induction of caspase-9 cleavage at 10 uM after 24 hrs by Western blot analysis; type: cell-based
# Outline: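 NCI-H526 cells at 60–70% confluence were exposed to drug or DMSO for 24 h. Lysed in 50 mM Tris pH 7.4, 150 mM NaCl, 1% NP-40, with protein measured by BCA. 20–100 µg run on SDS-PAGE and blotted to nitrocellulose. Probed with cleaved-protein antibodies and peroxidase secondary at 1:5,000, with β-actin as loading control.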
# NCI-H526 [11] = test: Inhibition of HSP70-mediated antiapoptotic activity in human NCI-H526 cells assessed as induction of caspase-3 cleavage after 24 hrs by Western blot analysis; type: cell-based
# Outline: (§2)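 NCI-H526 cells were treated for 24 h. PARP and caspase-3 cleavage were read by western blot of lysates in Tris/NaCl/NP-40 buffer. Apaf-1 complexes were immunoprecipitated with Apaf-1 antibody, using control IgG, then blotted.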
# NCI-H526 [12] = test: Inhibition of HSP70-mediated antiapoptotic activity in human NCI-H526 cells assessed as release of Apaf-1 from chaperon complex after 24 hrs by Western blot analysis; type: cell-based; outline: as §2
# [13] = target: Heat shock protein HSP 90-beta (Homo sapiens) (UniProt P08238); test: Inhibition of HSP90-mediated antiapoptotic activity in human NCI-H526 cells assessed as increase in caspase-3 activity at 10 uM after 24 hrs by Western blot analysis; type: cell-based
# Sequence of Heat shock protein HSP 90-beta (Homo sapiens) (P08238 whole entry): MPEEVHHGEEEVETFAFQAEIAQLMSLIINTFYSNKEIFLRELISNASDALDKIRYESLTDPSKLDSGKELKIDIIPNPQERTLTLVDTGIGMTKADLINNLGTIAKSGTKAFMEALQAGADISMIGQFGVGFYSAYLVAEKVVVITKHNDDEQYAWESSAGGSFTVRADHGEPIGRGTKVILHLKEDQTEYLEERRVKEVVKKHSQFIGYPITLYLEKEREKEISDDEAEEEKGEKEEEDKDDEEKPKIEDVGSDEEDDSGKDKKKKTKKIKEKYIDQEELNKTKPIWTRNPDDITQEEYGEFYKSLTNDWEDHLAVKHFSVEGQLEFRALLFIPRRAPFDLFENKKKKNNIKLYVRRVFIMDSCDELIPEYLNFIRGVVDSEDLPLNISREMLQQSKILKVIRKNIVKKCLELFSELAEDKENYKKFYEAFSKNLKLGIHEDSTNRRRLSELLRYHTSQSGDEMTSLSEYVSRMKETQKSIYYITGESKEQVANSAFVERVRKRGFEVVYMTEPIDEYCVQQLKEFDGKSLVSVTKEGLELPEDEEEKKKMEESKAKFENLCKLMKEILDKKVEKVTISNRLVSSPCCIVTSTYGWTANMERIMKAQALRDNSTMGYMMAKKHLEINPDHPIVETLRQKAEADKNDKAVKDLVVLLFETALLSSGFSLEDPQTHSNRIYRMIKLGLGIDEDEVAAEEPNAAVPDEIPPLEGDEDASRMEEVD
smiles,measurement,setting,value
O=CN1CC/C(=C/c2ccc3c(c2)OCO3)C1=O,Activity,[1],inactive
same,Activity,[2],inactive
same,Activity,[3],inactive
same,Activity,[4],Active
same,Activity,[5],inactive
same,Activity,[6],inactive
same,Activity,[7],inactive
same,Activity,[8],inactive
same,Activity,[9],inactive
same,Activity,[10],inactive
same,inhibition,NCI-H526 [11],inactive
same,inhibition,NCI-H526 [12],inactive
same,Activity,[13],inactive
